The values that follow come from ChEMBL document CHEMBL1121477, “Noval antitumor nitrosoureas and related compounds and their reactions with DNA” (1980).

Several values for one entry are separate records, joined by “and”; a condition that tells them apart may be missing. Identical values can stand only once.

Experiment [1] can be described thus: Compound was evaluated for its ability to exhibit alkylating property toward DNA at 5 mM in 180 min. In kind it is functional. Put shortly:
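Alkylation was measured with PM2 covalently closed circular DNA (1.2 A280 units, 90% CCC) and 5 mM agent in 200 µL at 37 °C. Aliquots were taken into 20 mM potassium phosphate pH 11.8, 0.4 mM EDTA and 0.5 µg/mL ethidium, heated at 96 °C for 4 min, then rapidly cooled. Fluorescence loss relative to control gives the extent of alkylation.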

Experiment [2] relates to L1210. As to the kind of experiment: Antitumor activity against lymphoid leukemia L1210 cell implanted in mice was measured by number of survivors on day 5 at a dosage of 1.3 mg/kg (6/6). In kind it is functional, Mus musculus.
The subject of experiment [3] is L1210. As to the kind of experiment: Antitumor activity against lymphoid leukemia L1210 cell implanted in mice was measured by wt.change of treated mice minus wt. change of control mice at 1.3 mg/kg from day 0-5 (-2.9/0.3). It is filed as functional, Mus musculus.
Experiment [4] relates to L1210. As to the kind of experiment: Antitumor activity against lymphoid leukemia L1210 cell implanted in mice was measured by %T/C at a dosage of 1.3 mg/kg. In kind it is functional, Mus musculus.
Experiment [5] in a line: Percent ability of compound to produce DNA interstrand cross-links was determined by the ethidium fluorescence assay at 6 hr and compared with antileukemic property. Set-up: concentration or dose not given beside the values. In kind it is functional. The essentials:
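λ-DNA (1.0 A260 unit) was incubated with 5 mM compound in 50 mM potassium phosphate pH 7.2 at 37 °C. Aliquots went into 20 mM potassium phosphate pH 11.8, 0.4 mM EDTA and 0.5 µg/mL ethidium, were heated at 96 °C for 3 min and rapidly cooled. Fluorescence relative to control ×100 gives % DNA molecules with ≥1 interstrand cross-link; accuracy about ±2%.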

Experiment [6] has as its system L1210. As to the kind of experiment: Antitumor activity against lymphoid leukemia L1210 cell implanted in mice was measured by mean survival of mice expressed as treated/control at a dosage of 1.3 mg/kg (25.3/9.6). In kind it is functional, Mus musculus.
The test system of experiment [7] is L1210. As to the kind of experiment: Antitumor activity against lymphoid leukemia L1210 cell implanted in mice was measured by %T/C at a dosage of 200 mg/kg. It is filed as functional, Mus musculus. The essentials:
(§1)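 L1210 leukemia cells (10^5) implanted intraperitoneally in mice on day 0. Compounds were suspended in saline plus Tween 80 and injected intraperitoneally within 5 min of preparation, following Cancer Chemotherapy National Service Center specifications; dose is given per day. Read-outs were weight change from day 0 to 5 (treated vs control), survivors on day 5, mean survival time treated/control, and %T/C.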

The test system of experiment [8] is L1210. As to the kind of experiment: Antitumor activity against lymphoid leukemia L1210 cell implanted in mice was measured by mean survival of mice expressed as treated/control at a dosage of 200 mg/kg (16.4/16.9). In kind it is functional, Mus musculus. Put shortly:
as §1

Experiment [9] concerns L1210. As to the kind of experiment: Antitumor activity against lymphoid leukemia L1210 cell implanted in mice was measured by number of survivors on day 5 at a dosage of 200 mg/kg (6/6). It is filed as functional, Mus musculus. Put shortly:
as §1

The subject of experiment [10] is L1210. As to the kind of experiment: Antitumor activity against lymphoid leukemia L1210 cell implanted in mice was measured by wt.change of treated mice minus wt. change of control mice at 200 mg/kg from day 0-5 (-1.1/1.4). In kind it is functional, Mus musculus. The essentials:
as §1

Experiment [11] relates to L1210. As to the kind of experiment: Antitumor activity against lymphoid leukemia L1210 cell implanted in mice was measured by wt.change of treated mice minus wt. change of control mice at 100 mg/kg from day 0-5 (-2.2/1.4). In kind it is functional, Mus musculus. Put shortly: as §1
Experiment [12] concerns L1210. As to the kind of experiment: Antitumor activity against lymphoid leukemia L1210 cell implanted in mice was measured by number of survivors on day 5 at a dosage of 100 mg/kg (6/6). In kind it is functional, Mus musculus. Put shortly: as §1
Experiment [13] has as its system L1210. As to the kind of experiment: Antitumor activity against lymphoid leukemia L1210 cell implanted in mice was measured by %T/C at a dosage of 100 mg/kg. It is filed as functional, Mus musculus. Put shortly: as §1
In experiment [14] the test system is L1210. As to the kind of experiment: Antitumor activity against lymphoid leukemia L1210 cell implanted in mice was measured by mean survival of mice expressed as treated/control at a dosage of 100 mg/kg (15.4/9.7). In kind it is functional, Mus musculus. Put shortly:
as §1

For experiment [15], the system named is L1210. As to the kind of experiment: Antitumor activity against lymphoid leukemia L1210 cell implanted in mice was measured by %T/C at a dosage of 1 mg/kg. In kind it is functional, Mus musculus.
In experiment [16] the test system is L1210. As to the kind of experiment: Antitumor activity against lymphoid leukemia L1210 cell implanted in mice was measured by mean survival of mice expressed as treated/control at a dosage of 1 mg/kg (12.3/10.5). It is filed as functional, Mus musculus.
Experiment [17] has as its system Mus musculus. As to the kind of experiment: Antitumor activity against lymphoid leukemia L1210 cell implanted in mice was measured by number of survivors on day 5 at a dosage of 0.9 mg/kg (6/6). It is filed as functional.
In experiment [18] the test system is Mus musculus. As to the kind of experiment: Antitumor activity against lymphoid leukemia L1210 cell implanted in mice was measured by mean survival of mice expressed as treated/control at a dosage of 0.9 mg/kg (15.6/11.1). It is filed as functional.
The subject of experiment [19] is Mus musculus. As to the kind of experiment: Antitumor activity against lymphoid leukemia L1210 cell implanted in mice was measured by wt.change of treated mice minus wt. change of control mice at 0.9 mg/kg from day 0-5 (-1.4/0.4). In kind it is functional.
The subject of experiment [20] is Mus musculus. As to the kind of experiment: Antitumor activity against lymphoid leukemia L1210 cell implanted in mice was measured by %T/C at a dosage of 0.9 mg/kg. In kind it is functional.
Experiment [21] deals with L1210. As to the kind of experiment: Antitumor activity against lymphoid leukemia L1210 cell implanted in mice was measured by %T/C on a 1-9 day schedule. It is filed as functional, Mus musculus.
Experiment [22] concerns L1210. As to the kind of experiment: Antitumor activity against lymphoid leukemia L1210 cell implanted in mice was measured by wt.change of treated mice minus wt. change of control mice at 200 mg/kg from day 0-5 (-4.4/1.4). It is filed as functional, Mus musculus. The essentials: as §1
The subject of experiment [23] is L1210. As to the kind of experiment: Antitumor activity against lymphoid leukemia L1210 cell implanted in mice was measured by mean survival of mice expressed as treated/control at a dosage of 200 mg/kg (14.9/9.8). It is filed as functional, Mus musculus. Put shortly:
as §1

In experiment [1], `Cc1ccc(S(=O)(=O)OCCCl)cc1` had an Alkylation of 0%.

In general, T/C refers to the ratio of treated to control. `NC(=O)N(CCCl)N=O`: in the experiment with L1210 [2], the Survivals was 6. Also, the Alkylation in [1] was determined as 70%. This compound displayed a Change in weight in the experiment with L1210 [3] of -2.9 g. Further, the T/C in the experiment on L1210 [4] came to 263%. In experiment [5], the Activity stood at 37%. The compound also had a Mean survival in the experiment with L1210 [6] of 25.3 time day-1.

Consider `CS(=O)(=O)OCCCl`, for which the Alkylation in [1] is 0%.

As to `CCN(N=O)C(N)=O`, the Alkylation in experiment [1] was found to be 53%.

For `O=NN(CCSCCO)C(=O)NC1CCCCC1`, the T/C with L1210 [7] is given as 110%. Further, the Mean survival with L1210 [8] is listed as 16.4 time day-1. In the experiment with L1210 [9], this compound yielded a Survivals of 6. The Alkylation in [1] was 96%. Also, the Activity in [5] was determined as 0%. In addition, the Change in weight with L1210 [10] is recorded as -1.1 g.

With `O=NN(CC[S+]([O-])CCCl)C(=O)NC1CCCCC1` (stereo not given), in the experiment with L1210 [11], the Change in weight was -2.2 g. In experiment [1], this compound displayed an Alkylation of 84%. The compound further showed a Survivals with L1210 [12] of 6. In addition, in experiment [5], the Activity was found to be 0%. Also, in the experiment on L1210 [13], the T/C is reported as 159%. This compound also returned a Mean survival in the experiment with L1210 [14] of 15.4 time day-1.

On to `Cc1ccc(S(=O)(=O)N(CCCl)N=O)cc1`, for which, in the experiment with L1210 [15], the T/C is 117%. This compound also displayed a Mean survival in the experiment with L1210 [16] of 12.3 time day-1. The Activity in experiment [5] was found to be 0%.

As to `CCOC(=O)N(CCCl)N=O`, the Survivals in the experiment with Mus musculus [17] came to 6. Also, the Mean survival with Mus musculus [18] is 15.6 time day-1. In addition, in the experiment on Mus musculus [19], the Change in weight is recorded as -1.4 g. The T/C in the experiment on Mus musculus [20] came out at 140%. Besides, in experiment [5], the Activity was 12% and 24% and 28%.

In turn, `CC(=O)N(CCCl)N=O` registered an Activity in [5] of 44%.

For `O=[N+]([O-])c1ccc(S(=O)(=O)OCCCl)cc1`, in [1], the Alkylation was 0%.

As to `O=NN(CCCl)C(=O)OCCCSSCCCOC(=O)N(CCCl)N=O`, the T/C in the experiment with L1210 [21] was found to be 136%. Further, the Activity in [5] is 8% and 25% and 21%.

The compound `O=NN(CCOCCCl)C(=O)NC1CCCCC1` gave a T/C in the experiment with L1210 [7] of 152%. In the experiment on L1210 [22], this compound returned a Change in weight of -4.4 g. In the experiment with L1210 [23], the Mean survival came to 14.9 time day-1. Also, in the experiment with L1210 [9], the Survivals was 6. In [1], this compound registered an Alkylation of 66%. This compound also yielded an Activity in experiment [5] of 0%.

Turning to `O=S(=O)(OCCCl)C(F)(F)F`, in [1], the Alkylation was found to be 40%.
